Experimental data published in ChEMBL document CHEMBL1137646, “Intracellular metabolism and persistence of the anti-human immunodeficiency virus activity of 2',3'-didehydro-3'-deoxy-4'-ethynylthymidine, a novel thymidine analog” (Antimicrob Agents Chemother, 2007).

Tests used:
[1] = target: Human immunodeficiency virus type 1 reverse transcriptase (Human immunodeficiency virus 1) (UniProt Q72547); assay: Ratio of Ki to Km for HIV1 reverse transcriptase
RKO [2] = assay: Induction of thymidylate kinase expression in human RKO cells expressing Tet-On gene after 48 hrs by Western blotting relative to control; type: functional
Outline: (§1)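 Tet-On TMPK RKO cells were grown with doxycycline at 0, 50 or 3,000 ng/ml to induce TMPK. Expression was assessed by Western blotting with actin as the internal control.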

RKO [3] = assay: Induction of thymidylate kinase expression in human RKO cells expressing Tet-On gene after 48 hrs by Western blotting; type: functional, cell-based; outline: as §1
RKO [4] = assay: Induction of 3-phosphoglycerate kinase expression in human RKO cells expressing Tet-On gene at 100 ng/ml after 72 hrs by Western blotting relative to control

Row | Compound | Ki/Km [1] | fold change (FC) (RKO [2]) | Activity (RKO [3]) | fold change (FC) (RKO [4])
1 | C#C[C@@]1(COP(=O)(O)OP(=O)(O)OP(=O)(O)O)C=C[C@H](n2cc(C)c(=O)[nH]c2=O)O1 | 0.15 |  |  | 
2 | Cc1cn([C@H]2C=C[C@@H](COP(=O)(O)OP(=O)(O)OP(=O)(O)O)O2)c(=O)[nH]c1=O | 1.1 |  |  | 
3 | C[C@H]1c2cccc(O)c2C(=O)C2=C(O)[C@]3(O)C(=O)C(C(N)=O)=C(O)[C@@H](N(C)C)[C@@H]3[C@@H](O)[C@@H]21.O [DOXYCYCLINE] |  | 5 | Dose-dependent effect | 3
